High-throughput results: PubChem BioAssay, Broad Institute
CAL PDZ FP-1: inhibitors of human CAL PDZ peptide binding | Q9HD26 | purified CAL PDZ, TMR-peptide fluorescence polarization, 1 h | inhibition, % at 20 µM | 0.02% of 330,000 active | AID 504414;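 active = highest replicate inhibition of at least 40%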
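Material: tagged CAL PDZ protein CerCALP, purified; buffer or medium: sodium phosphate/NaCl buffer pH 7.4 with TCEP, IgG, Thesit; also added: fluorescent TMR peptide probe; schedule: 1 h incubation at room temperature before polarization reading; technique: fluorescence polarization from S- and P-plane intensities, G-factor corrected; control set: unlabelled peptide and DMSO controls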
CAL PDZ FP-2: CAL PDZ (human) peptide binding inhibition | Q9HD26 | purified CAL PDZ, TMR-peptide fluorescence polarization, 1 h | inhibition, % at 24.9 µM | 0.92% of 300,000 active;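 active = mean inhibition of at least 30% with at least half of replicates also reaching 30%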
LANA-H2A inh: blocks KSHV LANA binding to histone H2A/H2B | Q9QR71 | cell-free LANA-H2A/H2B peptide, fluorescence polarization | inhibition, % (concentration not given with the values) | 0.6% of 320,000 active; in the data active = inhibition mostly above about 10%, no sharp cut-off; inactive = mostly below about 6.7%
C-LANA FP: KSHV C-LANA DNA binding inhibition. MBP-C-LANA/FAM-LBS DNA binding, fluorescence polarization. inhibition, % at 9 µM. 0.078% of 340,000 active;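 active = highest replicate inhibition at or above 60% at 9 µM, even if other replicates fall short; inactive = all replicates below 60% inhibition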
CaV13 ICDI inh: Primary screen for inhibitors of IQ motif and Ca2+-dependent inactivation inhibitor domain binding in CACNA1D, Förster resonance energy transfer in living cells, …; AID 743397; inhibition, % at 12.3 µM; 0.098% of 340,000 active; HEK cells, CFP/YFP FRET ICDI-IQ, plate reader, 10 min; percent FRET-ratio fall versus neutral wells;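 active = mean replicate inhibition of at least 30% and at least 1% of replicates passing that level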
Keap1 Nrf2 FP: disrupts human Keap1 binding to Nrf2 peptide. Q14145. Keap1 Kelch-Nrf2 peptide fluorescence polarization, 1536-well. AID 504523. inhibition, % at 9.4 µM. 0.15% of 340,000 active; in the data active = inhibition above about 12%;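 also: human Keap1 Kelch domain with fluorescein labeled Nrf2 9mer peptide probe; higher means more block of Keap1 binding to Nrf2 peptide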
A number is an active result; – = inactive; · = not tested or not shown; + = active, no number; ! = not active in a repeat. The list is not random: actives were taken first. Their share in the collection is about 1.5%.

SMILES	CAL PDZ FP-1	CAL PDZ FP-2	LANA-H2A inh	C-LANA FP	CaV13 ICDI inh	Keap1 Nrf2 FP
COCCn1c(SCC(=O)c2c(N)n(C3CC3)c(=O)[nH]c2=O)nnc1-c1ccc(Cl)cc1	–	–	+	–	–	–
CN(C)S(=O)(=O)Oc1ccc(C(=O)Nc2cccc(Cl)c2)cc1	–	–	–	–	–	–
CCC(=NCCc1ccccc1)C1=C(O)CCC1=O	–	64.4	–	–	–	–
CCCCn1c(N)c(N(CCC(C)C)C(=O)CCCc2nc3ccccc3s2)c(=O)[nH]c1=O	–	–	–	–	–	–
CCN(CCO)Cc1csc2ccc(C(C)(C)C)cc12	–	57	–	–	–	–
COC(=O)CCN(Cc1ccc(OC)cc1OC)S(=O)(=O)c1ccccc1Br	·	·	·	·	–	·
CCN(CC)S(=O)(=O)c1ccc(N2CCOCC2)c(NS(=O)(=O)c2ccc(C)cc2)c1	–	–	–	–	–	–
O=c1[nH][nH]c(=O)c2cc([N+](=O)[O-])ccc12	–	–	40	–	–	–
COC(=O)CCC(=O)N1CCOCCOCCOCC1	–	40.5	–	–	–	–
COc1cccc(CCNC(=O)CC2C(=O)NCCN2CC(C)(C)C)c1 (centres undefined)	–	–	17	–	–	–
CC(=O)N(C)C[C@@H]1Oc2cc(Br)ccc2S(=O)(=O)N([C@H](C)CO)C[C@@H]1C	·	·	·	·	–	·
COc1cc(/C=N/NC(=O)CSc2ccccn2)ccc1O	–	44	–	–	–	–
CC(C)c1[nH]nc2c1C(c1ccc(F)cc1)N(Cc1ccccc1)C2=O (centres undefined)	·	·	·	·	–	·
COc1cccc(-c2cc(NC(C)=O)c3ncc(-c4ccc(OC)c(OC)c4)n3c2)c1	·	·	·	·	–	·
COc1cc(NC(=O)COc2ccccc2)c(OC)cc1NC(C)=O	–	·	14	–	–	–
C[C@@H]1C=CCCO[C@]12C(=O)Nc1ccccc12	·	·	·	·	–	·
COC(=O)CC#C[C@H](C)[C@@H](NS(=O)(=O)c1ccc([N+](=O)[O-])cc1)C(C)(C)C	·	·	·	·	–	·
O=C(COC(=O)c1ccc(F)cc1F)Nc1ccc(Cl)cn1	–	·	25	–	–	–
CC(C)(C)[C@H]1CCC(=O)N([C@H](CSc2ccccc2)Cc2ccccc2)CC1	–	–	–	–	34.5	–
Nc1nonc1C(=O)NCCNCc1cc(Br)ccc1OCc1ccccc1F	–	–	–	–	–	–
O=C(CSc1nnc(-c2c[nH]c3ccccc23)o1)NCC1CCCO1 (centres undefined)	–	44.0	·	–	–	–
O=C(NCc1ccccc1)NC1(C(=O)N2CCN3CCCC3C2)CCCCC1 (centres undefined)	–	–	–	–	·	–
COc1ccc(NC(=O)CN2C(=O)NC3(CCCCCC3)C2=O)cc1Cl	–	–	–	–	–	–
NS(=O)(=O)c1ccc(CCNC(=O)CNC(=O)COc2ccccc2)cc1	·	–	–	–	–	–
NC(=O)C1CCN(C(c2ccccc2Cl)c2nnnn2Cc2ccc3c(c2)OCO3)CC1 (centres undefined)	–	–	26	–	–	–
SMILES	CAL PDZ FP-1	CAL PDZ FP-2	LANA-H2A inh	C-LANA FP	CaV13 ICDI inh	Keap1 Nrf2 FP
COc1ccccc1C(C(=O)c1ccccc1)c1ccc2ccccc2c1 (centres undefined)	·	·	·	·	–	·
CCC(=O)N1c2ccc(S(=O)(=O)NCCc3ccc(C)cc3)cc2CC1C (centres undefined)	–	–	14.0	–	–	–
O=C(O)CSc1nc2c(c(C(F)(F)F)n1)CCCC2	–	78!	–	–	–	–
CCOC(=O)C1(Cc2ccccc2)CCCN(C(=O)c2ccc(-n3ccnc3)cc2)C1 (centres undefined)	–	38	–	–	–	–
Cc1ccccc1OCC1CN(CN2CCOCC2)C(=O)O1 (centres undefined)	–	–	23.5	–	–	–
COC(=O)c1ccccc1SCc1csc(C)n1	–	–	–	–	–	–
CC(C)CCSc1nc2[nH]ncc2c(=O)[nH]1	–	–	–	–	–	–
